Data from ChEMBL document CHEMBL3632558, “Synthesis, antimycobacterial and antibacterial activity of l-[(1R,2S)-2-fluorocyclopropyl]naphthyridone derivatives containing an oxime-functionalized pyrrolidine moiety” (2015).
≈ marks a conversion by molar mass, not a printed value.

System: Mycobacterium tuberculosis
Assay: Antimycobacterial activity against multidrug-resistant Mycobacterium tuberculosis 6133 by alamar blue assay
Type: functional
How it was run: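 Microplate Alamar Blue Assay; MIC is the lowest concentration giving ≥90% reduction in fluorescence relative to the mean of replicate bacterium-only controls. MDR strain 6133 is resistant to isoniazid and rifampicin.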

Structure (SMILES) | MIC90 [µg/mL]
NNC(=O)c1ccncc1 [ISONIAZID] | 4 (≈ 29.2 µM)
Cc1ccc(CO/N=C2\CN(c3nc4c(cc3F)c(=O)c(C(=O)O)cn4[C@@H]3C[C@@H]3F)CC2CN)cc1 (stereo partly specified) | 0.03 (≈ 0.0603 µM)
NCC1CN(c2nc3c(cc2F)c(=O)c(C(=O)O)cn3[C@@H]2C[C@@H]2F)C/C1=N\OCc1ccc(F)cc1 (stereo partly specified) | 0.043 (≈ 0.0857 µM)
CO[C@H]1/C=C/O[C@@]2(C)Oc3c(C)c(O)c4c(O)c(c(/C=N/N5CCN(C)CC5)c(O)c4c3C2=O)NC(=O)/C(C)=C\C=C\[C@H](C)[C@H](O)[C@@H](C)[C@@H](O)[C@@H](C)[C@H](OC(C)=O)[C@@H]1C [RIFAMPIN] | > 40
NCC1CN(c2nc3c(cc2F)c(=O)c(C(=O)O)cn3[C@@H]2C[C@@H]2F)C/C1=N\OCc1ccccc1 (stereo partly specified) | 0.125 (≈ 0.259 µM)
NCC1CN(c2nc3c(cc2F)c(=O)c(C(=O)O)cn3[C@@H]2C[C@@H]2F)C/C1=N\OCc1ccc2c(c1)OCO2 (stereo partly specified) | 0.054 (≈ 0.102 µM)
